# Data from PMC4929832 (Nature, 2016).
# Experiments:
# TXK = TXK (Homo sapiens, UniProt P42681); experiment: kinase panel; format: biochemical
# JNK1 = JNK1 (Homo sapiens, UniProt P45983); experiment: kinase panel; format: biochemical
# MRCK-ALPHA = MRCK-ALPHA (Homo sapiens, UniProt Q5VT25); experiment: kinase panel; format: biochemical
# BRSK2 = BRSK2 (Homo sapiens, UniProt Q8IWQ3); experiment: kinase panel; format: biochemical
# TSSK2 = TSSK2 (Homo sapiens, UniProt Q96PF2); experiment: kinase panel; format: biochemical
# Chain of TSSK2 (Q96PF2 whole entry): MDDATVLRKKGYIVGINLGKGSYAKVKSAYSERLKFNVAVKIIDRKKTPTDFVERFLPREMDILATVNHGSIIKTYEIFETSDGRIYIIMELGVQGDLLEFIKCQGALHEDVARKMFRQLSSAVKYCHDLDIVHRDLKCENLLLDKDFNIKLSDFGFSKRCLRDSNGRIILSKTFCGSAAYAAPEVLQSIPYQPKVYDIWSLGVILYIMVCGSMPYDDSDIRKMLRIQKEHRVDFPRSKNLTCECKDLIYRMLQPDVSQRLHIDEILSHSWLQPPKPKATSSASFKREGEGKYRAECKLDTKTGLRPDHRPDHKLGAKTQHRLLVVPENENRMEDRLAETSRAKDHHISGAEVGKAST
# MUSK = MUSK (Homo sapiens, UniProt O15146); experiment: kinase panel; format: biochemical
# CK1-GAMMA3 = CK1-GAMMA3 (Homo sapiens, UniProt Q9Y6M4); experiment: kinase panel; format: biochemical
# HIPK2 = HIPK2 (Homo sapiens, UniProt Q9H2X6); experiment: kinase panel; format: biochemical
# CK1 = experiment: kinase panel; format: biochemical; settings: CK1, 1 μM
# ALK6 = ALK6 (Homo sapiens, UniProt O00238); experiment: kinase panel; format: biochemical
# ROS = ROS (Homo sapiens, UniProt P08922); experiment: kinase panel; format: biochemical
# EPH-A3 = EPH-A3 (Homo sapiens, UniProt P29320); experiment: kinase panel; format: biochemical
# PI3K-GAMMA = PI3K-GAMMA (Homo sapiens, UniProt P48736); experiment: kinase panel; format: biochemical
# IRAK1 = IRAK1 (Homo sapiens, UniProt P51617); experiment: kinase panel; format: biochemical
# TAOK3 = TAOK3 (Homo sapiens, UniProt Q9H2K8); experiment: kinase panel; format: biochemical
# Chain of TAOK3 (Q9H2K8 whole entry): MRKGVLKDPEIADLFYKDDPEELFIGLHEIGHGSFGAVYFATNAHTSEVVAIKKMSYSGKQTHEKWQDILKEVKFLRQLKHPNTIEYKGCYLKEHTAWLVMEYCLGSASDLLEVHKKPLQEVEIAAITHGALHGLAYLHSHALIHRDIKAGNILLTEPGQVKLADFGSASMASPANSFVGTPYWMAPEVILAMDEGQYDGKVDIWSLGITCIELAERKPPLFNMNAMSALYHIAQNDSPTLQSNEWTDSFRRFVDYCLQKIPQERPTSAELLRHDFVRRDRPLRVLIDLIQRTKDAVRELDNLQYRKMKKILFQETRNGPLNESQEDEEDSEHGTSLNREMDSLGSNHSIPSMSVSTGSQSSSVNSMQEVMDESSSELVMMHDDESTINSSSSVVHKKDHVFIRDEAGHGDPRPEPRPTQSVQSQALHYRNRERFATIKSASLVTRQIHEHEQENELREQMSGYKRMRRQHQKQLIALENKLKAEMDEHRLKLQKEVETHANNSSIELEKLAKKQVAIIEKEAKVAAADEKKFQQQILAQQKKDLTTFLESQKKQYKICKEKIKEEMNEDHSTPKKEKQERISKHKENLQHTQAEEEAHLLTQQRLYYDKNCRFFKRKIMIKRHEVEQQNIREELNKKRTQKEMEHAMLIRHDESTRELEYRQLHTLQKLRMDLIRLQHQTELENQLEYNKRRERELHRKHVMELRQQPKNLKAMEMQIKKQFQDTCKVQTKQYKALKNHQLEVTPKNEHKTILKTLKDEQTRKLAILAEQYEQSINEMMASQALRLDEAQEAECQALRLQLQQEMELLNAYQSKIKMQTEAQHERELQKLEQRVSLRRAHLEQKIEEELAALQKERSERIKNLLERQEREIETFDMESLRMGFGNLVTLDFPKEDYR
# CLK1 = CLK1 (Homo sapiens, UniProt P49759); experiment: kinase panel; format: biochemical
# Chain of CLK1 (P49759 whole entry): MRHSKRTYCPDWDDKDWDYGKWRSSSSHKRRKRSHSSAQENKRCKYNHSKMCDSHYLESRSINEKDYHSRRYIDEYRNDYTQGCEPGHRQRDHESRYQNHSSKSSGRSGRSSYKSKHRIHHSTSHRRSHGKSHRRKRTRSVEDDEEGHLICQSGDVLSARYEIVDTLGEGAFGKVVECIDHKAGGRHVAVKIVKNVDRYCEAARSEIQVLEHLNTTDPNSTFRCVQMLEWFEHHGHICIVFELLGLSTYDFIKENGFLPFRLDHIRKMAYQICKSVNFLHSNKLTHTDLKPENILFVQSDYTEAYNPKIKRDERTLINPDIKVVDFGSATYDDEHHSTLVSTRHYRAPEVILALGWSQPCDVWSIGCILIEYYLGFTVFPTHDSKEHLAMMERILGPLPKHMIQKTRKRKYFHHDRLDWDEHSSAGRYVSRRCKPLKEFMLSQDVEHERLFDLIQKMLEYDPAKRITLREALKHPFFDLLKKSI
# PDGFR-BETA = PDGFR-BETA (Homo sapiens, UniProt P09619); experiment: kinase panel; format: biochemical
# EPH-A8 = EPH-A8 (Homo sapiens, UniProt P29322); experiment: kinase panel; format: biochemical
# NEK3 = NEK3 (Homo sapiens, UniProt P51956); experiment: kinase panel; format: biochemical
# PXR Receptor = PXR Receptor (Homo sapiens, UniProt O75469); experiment: PXR Receptor antagonist assay; format: cell-based
# ERB-B2 = ERB-B2 (Homo sapiens, UniProt P04626); experiment: kinase panel; format: biochemical
# Chain of ERB-B2 (P04626 23-1255): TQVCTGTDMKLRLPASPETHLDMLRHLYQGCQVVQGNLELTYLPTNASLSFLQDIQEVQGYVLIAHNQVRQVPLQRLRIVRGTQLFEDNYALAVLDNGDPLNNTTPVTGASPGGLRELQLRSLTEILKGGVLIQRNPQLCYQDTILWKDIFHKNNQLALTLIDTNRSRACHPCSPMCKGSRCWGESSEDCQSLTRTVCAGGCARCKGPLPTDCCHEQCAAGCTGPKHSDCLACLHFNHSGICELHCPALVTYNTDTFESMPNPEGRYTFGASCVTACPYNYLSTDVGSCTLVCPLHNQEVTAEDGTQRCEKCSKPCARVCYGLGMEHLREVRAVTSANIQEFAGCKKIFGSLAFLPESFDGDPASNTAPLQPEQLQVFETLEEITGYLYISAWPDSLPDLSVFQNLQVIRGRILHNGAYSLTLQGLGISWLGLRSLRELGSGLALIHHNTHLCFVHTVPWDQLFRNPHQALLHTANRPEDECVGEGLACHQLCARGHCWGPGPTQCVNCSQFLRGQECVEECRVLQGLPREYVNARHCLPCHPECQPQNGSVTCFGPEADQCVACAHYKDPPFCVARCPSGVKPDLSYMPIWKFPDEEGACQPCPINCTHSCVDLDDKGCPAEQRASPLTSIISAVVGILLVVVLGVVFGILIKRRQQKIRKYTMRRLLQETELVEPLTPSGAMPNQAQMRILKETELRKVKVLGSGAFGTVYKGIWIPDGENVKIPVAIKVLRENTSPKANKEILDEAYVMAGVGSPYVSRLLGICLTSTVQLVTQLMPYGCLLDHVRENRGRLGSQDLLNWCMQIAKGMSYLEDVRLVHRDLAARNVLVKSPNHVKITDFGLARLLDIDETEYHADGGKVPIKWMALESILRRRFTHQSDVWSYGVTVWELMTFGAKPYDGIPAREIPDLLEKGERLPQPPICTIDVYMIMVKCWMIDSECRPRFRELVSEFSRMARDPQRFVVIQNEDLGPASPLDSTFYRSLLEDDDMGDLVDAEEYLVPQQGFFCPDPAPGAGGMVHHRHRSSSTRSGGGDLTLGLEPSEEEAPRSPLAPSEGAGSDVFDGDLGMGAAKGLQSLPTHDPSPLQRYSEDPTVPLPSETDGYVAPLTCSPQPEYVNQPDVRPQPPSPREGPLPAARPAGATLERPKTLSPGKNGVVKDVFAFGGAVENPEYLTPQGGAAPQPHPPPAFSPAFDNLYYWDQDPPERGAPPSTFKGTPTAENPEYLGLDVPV
# CRAF = CRAF (Homo sapiens, UniProt P04049); experiment: kinase panel; format: biochemical
# Chain of CRAF (P04049 whole entry): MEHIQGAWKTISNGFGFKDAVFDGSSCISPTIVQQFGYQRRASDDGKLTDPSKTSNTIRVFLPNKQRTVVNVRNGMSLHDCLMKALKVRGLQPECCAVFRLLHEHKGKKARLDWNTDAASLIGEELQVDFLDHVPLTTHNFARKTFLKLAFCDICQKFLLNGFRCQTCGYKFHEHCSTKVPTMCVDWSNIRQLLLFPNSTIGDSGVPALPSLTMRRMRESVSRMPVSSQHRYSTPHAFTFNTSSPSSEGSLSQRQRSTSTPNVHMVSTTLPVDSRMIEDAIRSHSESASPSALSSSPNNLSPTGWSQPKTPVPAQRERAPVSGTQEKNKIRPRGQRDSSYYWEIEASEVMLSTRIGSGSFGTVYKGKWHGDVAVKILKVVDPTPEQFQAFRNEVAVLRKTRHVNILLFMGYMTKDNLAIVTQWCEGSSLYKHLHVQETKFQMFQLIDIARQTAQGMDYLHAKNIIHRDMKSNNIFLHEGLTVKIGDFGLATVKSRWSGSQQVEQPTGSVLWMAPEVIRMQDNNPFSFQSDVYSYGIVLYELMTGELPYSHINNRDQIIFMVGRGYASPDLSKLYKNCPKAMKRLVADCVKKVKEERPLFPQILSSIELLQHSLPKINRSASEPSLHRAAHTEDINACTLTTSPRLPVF
# H3255 cells = experiment: Proliferation assay; format: cell-based
# In short: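 Cells were maintained in 10% FBS/RPMI with penicillin/streptomycin and plated at 500 cells/well in 10% FBS RPMI. Serially diluted test compound was pin-transferred. Viability was read after 3 days by CellTiter-Glo luminescence and normalized to 0.1% DMSO-treated cells and empty wells. EC50 was obtained by non-linear regression curve fitting.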
# AMP-A1B1G1 = AMP-A1B1G1 (Homo sapiens, UniProt Q13131); experiment: kinase panel; format: biochemical
# TYRO3 = TYRO3 (Homo sapiens, UniProt Q06418); experiment: kinase panel; format: biochemical
# BLK = BLK (Homo sapiens, UniProt P51451); experiment: kinase panel; format: biochemical
# PI3K-BETA = PI3K-BETA (Homo sapiens, UniProt P42338); experiment: kinase panel; format: biochemical
# Alpha1A adrenergic = Alpha1A adrenergic (Homo sapiens, UniProt P35348); experiment: Alpha1A adrenergic calcium flux assay; format: cell-based
# EPH-B1 = EPH-B1 (Homo sapiens, UniProt P54762); experiment: kinase panel; format: biochemical
# Chain of EPH-B1 (P54762 18-984): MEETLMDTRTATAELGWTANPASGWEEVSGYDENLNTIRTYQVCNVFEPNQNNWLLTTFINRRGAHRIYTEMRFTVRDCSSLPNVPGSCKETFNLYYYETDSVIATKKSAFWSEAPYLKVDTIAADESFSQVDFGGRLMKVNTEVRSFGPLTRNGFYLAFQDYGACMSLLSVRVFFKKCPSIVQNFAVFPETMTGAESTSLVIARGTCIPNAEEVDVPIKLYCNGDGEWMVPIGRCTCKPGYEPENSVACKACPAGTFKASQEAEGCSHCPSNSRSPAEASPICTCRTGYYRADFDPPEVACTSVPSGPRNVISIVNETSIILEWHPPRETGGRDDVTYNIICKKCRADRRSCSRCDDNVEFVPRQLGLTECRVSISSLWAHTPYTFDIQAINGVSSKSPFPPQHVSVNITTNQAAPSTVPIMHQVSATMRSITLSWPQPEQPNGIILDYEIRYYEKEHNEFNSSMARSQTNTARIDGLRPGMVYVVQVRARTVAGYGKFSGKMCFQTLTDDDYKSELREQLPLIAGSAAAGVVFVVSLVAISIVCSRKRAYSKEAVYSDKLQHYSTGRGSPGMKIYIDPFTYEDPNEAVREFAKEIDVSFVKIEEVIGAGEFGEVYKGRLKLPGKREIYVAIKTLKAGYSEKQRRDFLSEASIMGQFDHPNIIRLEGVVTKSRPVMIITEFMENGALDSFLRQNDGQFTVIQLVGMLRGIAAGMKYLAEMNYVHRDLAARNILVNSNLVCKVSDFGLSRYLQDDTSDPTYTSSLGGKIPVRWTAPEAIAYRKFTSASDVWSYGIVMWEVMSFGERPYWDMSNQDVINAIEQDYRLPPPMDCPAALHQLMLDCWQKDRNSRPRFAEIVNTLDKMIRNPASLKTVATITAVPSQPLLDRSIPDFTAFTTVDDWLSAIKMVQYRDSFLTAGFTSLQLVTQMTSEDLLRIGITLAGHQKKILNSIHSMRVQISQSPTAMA
# ROCK1 = ROCK1 (Homo sapiens, UniProt Q13464); experiment: kinase panel; format: biochemical
# EPH-A4 = EPH-A4 (Homo sapiens, UniProt P54764); experiment: kinase panel; format: biochemical
# CK1-EPSILON = CK1-EPSILON (Homo sapiens, UniProt P49674); experiment: kinase panel; format: biochemical
# GSK-3-ALPHA = GSK-3-ALPHA (Homo sapiens, UniProt P49840); experiment: kinase panel; format: biochemical
# CDK9-CYCLINT1 = CDK9-CYCLINT1 (Homo sapiens, UniProt P50750); experiment: kinase panel; format: biochemical
# GSK-3-BETA = GSK-3-BETA (Homo sapiens, UniProt P49841); experiment: kinase panel; format: biochemical
# CYP3A4 = CYP3A4 Induction Reporter Gene; format: cell-based; settings: human, CYP3A4 induction reporter gene assay (cell line not given)
# Dopamine D2 receptor = Dopamine D2 receptor (Homo sapiens, UniProt P14416); experiment: Dopamine D2 receptor assay; format: binding
# Chain of Dopamine D2 receptor (P14416 whole entry, species assumed): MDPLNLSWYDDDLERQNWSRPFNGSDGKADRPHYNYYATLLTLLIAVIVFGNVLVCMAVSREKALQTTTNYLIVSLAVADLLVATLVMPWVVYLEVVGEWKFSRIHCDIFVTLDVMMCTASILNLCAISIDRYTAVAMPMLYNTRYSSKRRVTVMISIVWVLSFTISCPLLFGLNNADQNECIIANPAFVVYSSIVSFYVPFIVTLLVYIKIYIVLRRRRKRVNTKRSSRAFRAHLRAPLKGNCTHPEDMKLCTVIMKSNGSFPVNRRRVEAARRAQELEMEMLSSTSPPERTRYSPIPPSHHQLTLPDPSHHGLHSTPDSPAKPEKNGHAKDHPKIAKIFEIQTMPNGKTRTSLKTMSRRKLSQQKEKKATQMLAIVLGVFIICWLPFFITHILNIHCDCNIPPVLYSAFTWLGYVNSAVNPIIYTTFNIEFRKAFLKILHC
# MARK3 = MARK3 (Homo sapiens, UniProt P27448); experiment: kinase panel; format: biochemical
# [1] = tested on: L858R/T790M/C797S EGFR Ba/F3 cells; experiment: Ba/F3 cell proliferation; format: cell-based; settings: EAI045 in combination with cetuximab, 72 hours
# In short: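 Ba/F3 cells, either parental or stably expressing mutant EGFR lines described earlier, were exposed to the test compound for 72 hours. Cell numbers were set empirically. Growth was read by MTS assay. Each point was run in six wells, and each experiment was repeated at least three times. Curves were fitted by non-linear regression to a sigmoidal dose response.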
smiles,measurement,setting,value
"O=C(Nc1nccs1)C(c1cc(F)ccc1O)N1Cc2ccccc2C1=O (stereo not shown) [EAI045, 2-(5-fluoro-2-hydroxyphenyl)-2-(1-oxo-2,3-dihydro-1H-isoindol-2-yl)-N-(1,3-thiazol-2-yl)acetamide]",inhibition at 1 µM,TXK,0%
same,inhibition at 1 µM,JNK1,0%
same,inhibition at 1 µM,MRCK-ALPHA,0%
same,inhibition at 1 µM,BRSK2,0%
same,inhibition at 1 µM,TSSK2,0%
same,inhibition at 1 µM,MUSK,0%
same,inhibition at 1 µM,CK1-GAMMA3,6%
same,inhibition at 1 µM,HIPK2,2%
same,% inhibition,CK1,0%
same,inhibition at 1 µM,ALK6,0%
same,inhibition at 1 µM,ROS,1%
same,inhibition at 1 µM,EPH-A3,1%
same,inhibition at 1 µM,PI3K-GAMMA,0%
same,inhibition at 1 µM,IRAK1,4%
same,inhibition at 1 µM,TAOK3,0%
same,inhibition at 1 µM,CLK1,0%
same,inhibition at 1 µM,PDGFR-BETA,4%
same,inhibition at 1 µM,EPH-A8,0%
same,inhibition at 1 µM,NEK3,0%
same,IC50,PXR Receptor,> 3 µM
same,inhibition at 1 µM,ERB-B2,4%
same,inhibition at 1 µM,CRAF,0%
same,anti-proliferative effect,"H3255 cells; H3255, concentrations as high as 10 μM",no anti-proliferative effect
same,EC50,"H3255 cells; Homo sapiens, NCI-H3255, 72 h, read-out: EC50 Proliferation",> 10 µM
same,inhibition at 1 µM,AMP-A1B1G1,1%
same,inhibition at 1 µM,TYRO3,0%
same,inhibition at 1 µM,BLK,3%
same,inhibition at 1 µM,PI3K-BETA,0%
same,IC50,Alpha1A adrenergic,> 30 µM
same,inhibition at 1 µM,EPH-B1,0%
same,inhibition at 1 µM,ROCK1,0%
same,inhibition at 1 µM,EPH-A4,0%
same,inhibition at 1 µM,CK1-EPSILON,0%
same,inhibition at 1 µM,GSK-3-ALPHA,6%
same,inhibition at 1 µM,CDK9-CYCLINT1,6%
same,inhibition at 1 µM,GSK-3-BETA,0%
same,IC50,CYP3A4,> 10 µM
same,IC50,Dopamine D2 receptor,> 30 µM
same,inhibition at 1 µM,MARK3,0%
same,inhibition of proliferation,[1],potently inhibited
